Measured values from ChEMBL document CHEMBL3525931, “Stereoselective interaction of pantoprazole with ABCG2. II. In vitro flux analysis” (Drug Metab Dispos, 2012).

What was measured:
[1] = molecular target: T1, ABCG2 (Rattus norvegicus, UniProt Q80W57); assay: Asymmetry efflux ratio in MDCK2 cells expressing rat ABCG2 assessed as ABCG2-mediated drug transport ratio at 50 uM after 0.5 to 1 hrs by HPLC method; type: ADME, cell-based
T1 sequence (Q80W57 whole entry): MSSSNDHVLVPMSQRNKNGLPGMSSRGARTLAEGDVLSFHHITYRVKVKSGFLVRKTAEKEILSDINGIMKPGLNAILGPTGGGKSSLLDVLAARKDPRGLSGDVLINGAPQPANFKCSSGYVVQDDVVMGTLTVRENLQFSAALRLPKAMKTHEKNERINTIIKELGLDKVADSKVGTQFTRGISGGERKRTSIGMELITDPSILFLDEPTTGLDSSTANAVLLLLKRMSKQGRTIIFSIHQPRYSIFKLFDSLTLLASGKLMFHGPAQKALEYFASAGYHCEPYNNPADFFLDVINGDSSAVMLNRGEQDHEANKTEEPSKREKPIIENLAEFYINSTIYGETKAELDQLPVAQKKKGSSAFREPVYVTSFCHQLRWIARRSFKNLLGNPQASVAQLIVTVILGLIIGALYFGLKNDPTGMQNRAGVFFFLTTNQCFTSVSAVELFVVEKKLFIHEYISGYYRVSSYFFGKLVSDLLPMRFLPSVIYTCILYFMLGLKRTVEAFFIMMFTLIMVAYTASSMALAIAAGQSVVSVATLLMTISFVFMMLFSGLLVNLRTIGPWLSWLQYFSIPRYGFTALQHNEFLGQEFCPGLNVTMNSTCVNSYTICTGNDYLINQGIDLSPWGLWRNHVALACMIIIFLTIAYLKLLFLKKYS
Outline: (§1)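 Mock (empty pcDNA3.1) or rat Abcg2/human ABCG2-transfected MDCKII, G418-selected, seeded on 3.0-μm Transwell filters at 1.0×10^6 cells/well, grown 4 days to TEER >200 Ω·cm². Single isomer loaded apical or basolateral in serum-free Opti-MEM I with 0.2 μCi/ml [3H]mannitol, 37°C 5% CO2. Receiver sampled at 0.5 and 1 h. Quantified by HPLC-UV 290 nm. Permeability = initial rate/(area × donor concentration). Efflux ratio = B→A rate / A→B rate. n = 3, mean ± S.D.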

[2] = molecular target: T2, Broad substrate specificity ATP-binding cassette transporter ABCG2 (Rattus norvegicus, UniProt Q80W57); assay: Observed permeability in MDCK2 cells expressing rat ABCG2 assessed as ABCG2-mediated basolateral to apical transport at 10 uM after 0.5 to 1 hrs by HPLC method; type: ADME, cell-based; conditions: mdck-ii; outline: as §1
T2 sequence (Q80W57 whole entry): T1 sequence (Q80W57 whole entry)

[3] = Asymmetry efflux ratio in MDCK2 cells assessed as drug transport ratio at 50 uM after 0.5 to 1 hrs by HPLC method; type: ADME, cell-based, Canis lupus familiaris, MDCK-II; conditions: dog, MDCK; outline: as §1
[4] = molecular target: T1, ABCG2; assay: Asymmetry efflux ratio in MDCK2 cells expressing rat ABCG2 assessed as ABCG2-mediated drug transport ratio at 30 uM after 0.5 to 1 hrs by HPLC method; type: ADME, cell-based; outline: as §1
[5] = molecular target: T3, Broad substrate specificity ATP-binding cassette transporter ABCG2 (Homo sapiens, UniProt Q9UNQ0); assay: Observed permeability in MDCK2 cells expressing human ABCG2 assessed as ABCG2-mediated basolateral to apical transport at 200 uM after 0.5 to 1 hrs by HPLC method; type: ADME, cell-based; conditions: mdck-ii; outline: as §1
T3 sequence (Q9UNQ0 whole entry): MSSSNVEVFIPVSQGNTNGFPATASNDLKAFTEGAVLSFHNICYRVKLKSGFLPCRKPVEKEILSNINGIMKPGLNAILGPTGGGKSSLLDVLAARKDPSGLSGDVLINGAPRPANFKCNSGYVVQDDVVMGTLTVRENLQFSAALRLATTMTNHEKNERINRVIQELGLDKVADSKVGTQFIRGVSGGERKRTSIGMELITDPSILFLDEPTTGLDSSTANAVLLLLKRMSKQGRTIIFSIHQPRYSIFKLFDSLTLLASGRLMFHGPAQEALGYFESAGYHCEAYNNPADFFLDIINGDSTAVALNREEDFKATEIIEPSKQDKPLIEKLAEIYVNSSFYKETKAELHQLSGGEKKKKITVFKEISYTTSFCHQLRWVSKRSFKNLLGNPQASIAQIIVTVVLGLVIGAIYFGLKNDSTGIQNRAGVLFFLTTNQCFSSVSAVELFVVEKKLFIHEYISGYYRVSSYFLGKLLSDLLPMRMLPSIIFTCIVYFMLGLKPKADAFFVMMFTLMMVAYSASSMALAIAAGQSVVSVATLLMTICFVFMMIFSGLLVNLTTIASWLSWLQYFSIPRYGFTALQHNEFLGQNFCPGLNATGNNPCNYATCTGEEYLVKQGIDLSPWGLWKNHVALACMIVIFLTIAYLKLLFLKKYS

[6] = Observed permeability in MDCK2 cells assessed as basolateral to apical transport at 3 to 200 uM after 0.5 to 1 hrs by HPLC method; type: ADME, cell-based, Canis lupus familiaris; conditions: dog, mdck-ii; outline: as §1
[7] = molecular target: T2, Broad substrate specificity ATP-binding cassette transporter ABCG2; assay: Observed permeability in MDCK2 cells expressing rat ABCG2 assessed as ABCG2-mediated apical to basolateral transport at 200 uM after 0.5 to 1 hrs by HPLC method; type: ADME, cell-based; conditions: mdck-ii; outline: as §1
[8] = Asymmetry efflux ratio in MDCK2 cells assessed as drug transport ratio at 3 to 200 uM after 0.5 to 1 hrs by HPLC method; type: ADME, cell-based, Canis lupus familiaris, MDCK-II; conditions: dog, MDCK; outline: as §1
[9] = molecular target: T4, ABCG2 (Homo sapiens, UniProt Q9UNQ0); assay: Asymmetry efflux ratio in MDCK2 cells expressing human ABCG2 assessed as ABCG2-mediated drug transport ratio at 10 uM after 0.5 to 1 hrs by HPLC method; type: ADME, cell-based; outline: as §1
T4 sequence (Q9UNQ0 whole entry): T3 sequence (Q9UNQ0 whole entry)

[10] = molecular target: T2, Broad substrate specificity ATP-binding cassette transporter ABCG2; assay: Observed permeability in MDCK2 cells expressing rat ABCG2 assessed as ABCG2-mediated apical to basolateral transport at 3 uM after 0.5 to 1 hrs by HPLC method; type: ADME, cell-based; conditions: mdck-ii; outline: as §1
[11] = Observed permeability in MDCK2 cells assessed as basolateral to apical transport at 10 uM after 0.5 to 1 hrs by HPLC method; type: ADME, cell-based, Canis lupus familiaris; conditions: dog, mdck-ii; outline: as §1
[12] = molecular target: T3, Broad substrate specificity ATP-binding cassette transporter ABCG2; assay: Observed permeability in MDCK2 cells expressing human ABCG2 assessed as ABCG2-mediated basolateral to apical transport at 50 uM after 0.5 to 1 hrs by HPLC method; type: ADME, cell-based; conditions: mdck-ii; outline: as §1
[13] = Observed permeability in MDCK2 cells assessed as apical to basolateral transport at 3 uM after 0.5 to 1 hrs by HPLC method; type: ADME, cell-based, Canis lupus familiaris; conditions: dog, mdck-ii; outline: as §1
[14] = Observed permeability in MDCK2 cells assessed as apical to basolateral transport at 30 uM after 0.5 to 1 hrs by HPLC method; type: ADME, cell-based, Canis lupus familiaris; conditions: dog, mdck-ii; outline: as §1
[15] = molecular target: T4, ABCG2; assay: Asymmetry efflux ratio in MDCK2 cells expressing human ABCG2 assessed as ABCG2-mediated drug transport ratio at 200 uM after 0.5 to 1 hrs by HPLC method; type: ADME, cell-based; outline: as §1
[16] = Observed permeability in MDCK2 cells assessed as basolateral to apical transport at 30 uM after 0.5 to 1 hrs by HPLC method; type: ADME, cell-based, Canis lupus familiaris; conditions: dog, mdck-ii; outline: as §1
[17] = molecular target: T4, ABCG2; assay: Asymmetry efflux ratio in MDCK2 cells expressing human ABCG2 assessed as ABCG2-mediated drug transport ratio at 3 uM after 0.5 to 1 hrs by HPLC method; type: ADME, cell-based; outline: as §1

efflux ratio at 50 µM [1]	Papp [2]	efflux ratio at 50 µM [3]	efflux ratio at 30 µM [4]	Papp [5]	Papp [6]	Papp [7]	efflux ratio at up to 200 µM [8]	efflux ratio at 10 µM [9]	Papp [10]	Papp [11]	Papp [12]	Papp [13]	Papp [14]	efflux ratio at 200 µM [15]	Papp [16]	efflux ratio at 3 µM [17]	SMILES
1.26	224 uL/hr/cm2	1.04	1.63	132 uL/hr/cm2	127 uL/hr/cm2	127 uL/hr/cm2	1.04	8.06	7.4 uL/hr/cm2	130 uL/hr/cm2	156 uL/hr/cm2	118 uL/hr/cm2	116 uL/hr/cm2	1	123 uL/hr/cm2	15	COc1ccnc(C[S@+]([O-])c2nc3cc(OC(F)F)ccc3[nH]2)c1OC
2.46	229 uL/hr/cm2	1.09	6.16	179 uL/hr/cm2	126 uL/hr/cm2	126 uL/hr/cm2	1.04	5.81	12.8 uL/hr/cm2	121 uL/hr/cm2	195 uL/hr/cm2	116 uL/hr/cm2	110 uL/hr/cm2	1.42	116 uL/hr/cm2	8.61	COc1ccnc(C[S@@+]([O-])c2nc3cc(OC(F)F)ccc3[nH]2)c1OC
